According to ChEMBL document CHEMBL5705891, “Small-molecule kinase inhibitors provide insight into Mps1 cell cycle function” (Nat Chem Biol, 2010):
Calls of active or inactive are those of the source. The rule behind the calls is not given here.

Key:
U2OS [1] = assay: Reversal of nocodazole-induced mitotic arrest in human U2OS cells assessed as accumulation of 4N phosphorylated Histone H3-negative cells incubated for 16 hrs by flow cytometry; type: functional, cell-based; settings: dose 5-10 µM
TERT-RPE1 [2] = assay: Induction of aneuploidy in human TERT-RPE1 cells assessed as frequency of non-disjunction events per cell at 10 uM treated for 24 hrs by karyo-typing analysis (reference value: 0.1); type: functional
Outline: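 Asynchronous cells were exposed to 10 μM compound for 24 h. Medium was then replaced with medium containing 100 ng/mL colcemid for 2 h to arrest cells in metaphase, after which cells were harvested and karyotyped.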

HeLa [3] = assay: Antiproliferative activity against human HeLa cells at 10 uM incubated for 4 days by Syto60 staining based assay; type: functional, cell-based; settings: time 4.0 day
Outline: (§1)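 Proliferation read by Syto60 nucleic acid stain fluorescence (excitation 635 nm, emission 695 nm) after treatment for up to 96 h. Each time point normalized to its DMSO control. Mean ± SD from 4 independent experiments. Cells kept at 37°C, 5% CO2 in 10% FBS-supplemented medium.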

U2OS [4] = assay: Reversal of nocodazole-induced mitotic arrest in human U2OS cells assessed as decrease in cyclin B level at 0.3 to 10 uM incubated for 4 hrs by immunoblot analysis; type: functional, cell-based; settings: dose 0.3-10 µM
HeLa [5] = assay: Antiproliferative activity against human HeLa cells assessed as loss of clonal survival upto 10 uM incubated for 10 days by crystal violet staining based assay; type: functional, cell-based; settings: time 10.0 day
Outline: (§2)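 Colony outgrowth: cells plated at 200 cells per 60-mm dish, exposed to compound or DMSO vehicle and stained with crystal violet after 10 days. HCT116 grown in McCoy's 5A; A549 and HeLa in DMEM; hTERT-RPE1 in DMEM/F-12. All media had 10% FBS and penicillin/streptomycin, 37°C, 5% CO2. Quantified from 3 independent experiments, mean + SD, Student's t test.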

U2OS [6] = assay: Effect on thymidine-treated human U2OS cell populations after one cell doubling at 10 uM incubated for 4 hrs followed by thymidine release by immunofluorescence imaging analysis; type: functional, cell-based
HeLa [7] = assay: Antiproliferative activity against human HeLa cells at 10 uM measured after 96 hrs in presence of Z-VAD-FMK by Syto60 staining based assay; type: functional, cell-based
U2OS [8] = assay: Initiation of anaphase in human U2OS cells expressing histone H2B-GFP at 10 uM measured for 20 mins by fluorescence time-lapse microscopy (reference value: 10 %); type: functional
Outline: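 U2OS H2B-GFP cells were given DMSO or inhibitor and imaged by fluorescence time-lapse at 37°C, 5% CO₂, one frame every 2 min. NEBD-to-anaphase time was scored for 100 cells per population and plotted as cumulative percentage initiating anaphase.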

U2OS [9] = assay: Reversal of nocodazole-induced mitotic arrest in human U2OS cells assessed as Ser10 phosphorylated Histone H3-positive 4c population at 10 uM incubated for 16 hrs by flow cytometry (reference value: 94 %); type: functional
[10] = molecular target: Ribosomal protein S6 kinase alpha-1 (Homo sapiens) (UniProt Q15418); assay: Inhibition of RPS6KA1 kinase domain 1 (unknown origin) assessed as residual enzyme activity at 10 uM by Ambit kinase binding assay relative to control
[11] = molecular target: Insulin-like growth factor 1 receptor (Homo sapiens, UniProt P08069); assay: Binding affinity to IGF1R (unknown origin) assessed as dissociation constant by Ambit kinase binding assay
U2OS [12] = assay: Effect on thymidine-treated human U2OS cell populations after two cell doubling at 10 uM incubated for 4 hrs followed by thymidine release by immunofluorescence imaging analysis; type: functional, cell-based
[13] = molecular target: Cyclin-G-associated kinase (Homo sapiens, UniProt O14976); assay: Binding affinity to GAK (unknown origin) assessed as dissociation constant by Ambit kinase binding assay
Focal adhesion kinase 1 = Focal adhesion kinase 1 (Homo sapiens, UniProt Q05397); assay: Binding affinity to FAK (unknown origin) assessed as dissociation constant by Ambit kinase binding assay
A549 = assay: Antiproliferative activity against human A549 cells assessed as loss of clonal survival upto 10 uM incubated for 10 days by crystal violet staining based assay; type: functional, cell-based; settings: time 10.0 day; outline: as §2
TERT-RPE1 [14] = assay: Antiproliferative activity against hTERT-RPE1 cells at 10 uM incubated for 4 days by Syto60 staining based assay; type: toxicity, cell-based; settings: human, tert-rpe1, 96 h, time 4 day
[15] = molecular target: Protein-tyrosine kinase 2-beta (Homo sapiens, UniProt Q14289); assay: Inhibition of PTK2B (unknown origin) assessed as residual enzyme activity at 10 uM by Ambit kinase binding assay relative to control
HCT-116 [16] = assay: Antiproliferative activity against human HCT-116 with BAX-/- cells at 10 uM incubated for 4 days by Syto60 staining based assay; type: functional, cell-based; settings: time 4.0 day; outline: as §1
HCT-116 [17] = assay: Antiproliferative activity against human HCT-116 with p53-/- cells at 10 uM incubated for 4 days by Syto60 staining based assay; type: functional, cell-based; settings: time 4.0 day; outline: as §1
U2OS [18] = assay: Reversal of nocodazole-induced mitotic arrest in human U2OS cells assessed as decrease in cyclin B level at 10 uM incubated for 4 hrs in presence of MG132 by immunoblot analysis; type: functional, cell-based
U2OS [19] = assay: Induction of chromosome misalignment in human U2OS cells expressing histone H2B-GFP at 5 to 10 uM treated for 4 hrs followed by MG132 treatment for 30 to 60 mins and subsequent replacement of medium containing MG132 measured after 30 mins by immunofluoresence analysis; type: functional, cell-based; settings: dose 5-10 µM, time 4.5-5 hrs
[20] = molecular target: Serine/threonine-protein kinase tousled-like 2 (Homo sapiens) (UniProt Q86UE8); assay: Inhibition of TLK2 (unknown origin) assessed as residual enzyme activity at 10 uM by Ambit kinase binding assay relative to control
[21] = molecular target: Serine/threonine-protein kinase pim-3 (Homo sapiens) (UniProt Q86V86); assay: Inhibition of PIM3 (unknown origin) assessed as residual enzyme activity at 10 uM by Ambit kinase binding assay relative to control
[22] = molecular target: Cyclin-dependent kinase 7 (Homo sapiens) (UniProt P50613); assay: Inhibition of CDK7 (unknown origin) assessed as residual enzyme activity at 10 uM by Ambit kinase binding assay relative to control
[23] = molecular target: Dual specificity protein kinase CLK2 (Homo sapiens) (UniProt P49760); assay: Inhibition of CLK2 (unknown origin) assessed as residual enzyme activity at 10 uM by Ambit kinase binding assay relative to control
[24] = molecular target: Inhibitor of nuclear factor kappa-B kinase subunit epsilon (Homo sapiens) (UniProt Q14164); assay: Inhibition of IKK-epsilon (unknown origin) assessed as residual enzyme activity at 10 uM by Ambit kinase binding assay relative to control
[25] = molecular target: Ribosomal protein S6 kinase alpha-1 (Homo sapiens) (UniProt Q15418); assay: Inhibition of RPS6KA1 kinase domain 2 (unknown origin) assessed as residual enzyme activity at 10 uM by Ambit kinase binding assay relative to control
[26] = molecular target: Serine/threonine-protein kinase pim-1 (Homo sapiens) (UniProt P11309); assay: Inhibition of PIM1 (unknown origin) assessed as residual enzyme activity at 10 uM by Ambit kinase binding assay relative to control
[27] = molecular target: Serine/threonine-protein kinase RIO1 (Homo sapiens) (UniProt Q9BRS2); assay: Inhibition of RIOK1 (unknown origin) assessed as residual enzyme activity at 10 uM by Ambit kinase binding assay relative to control
[28] = molecular target: Receptor-interacting serine/threonine-protein kinase 4 (Homo sapiens) (UniProt P57078); assay: Inhibition of RIPK4 (unknown origin) assessed as residual enzyme activity at 10 uM by Ambit kinase binding assay relative to control
Sequence of Receptor-interacting serine/threonine-protein kinase 4 (Homo sapiens) (P57078 whole entry): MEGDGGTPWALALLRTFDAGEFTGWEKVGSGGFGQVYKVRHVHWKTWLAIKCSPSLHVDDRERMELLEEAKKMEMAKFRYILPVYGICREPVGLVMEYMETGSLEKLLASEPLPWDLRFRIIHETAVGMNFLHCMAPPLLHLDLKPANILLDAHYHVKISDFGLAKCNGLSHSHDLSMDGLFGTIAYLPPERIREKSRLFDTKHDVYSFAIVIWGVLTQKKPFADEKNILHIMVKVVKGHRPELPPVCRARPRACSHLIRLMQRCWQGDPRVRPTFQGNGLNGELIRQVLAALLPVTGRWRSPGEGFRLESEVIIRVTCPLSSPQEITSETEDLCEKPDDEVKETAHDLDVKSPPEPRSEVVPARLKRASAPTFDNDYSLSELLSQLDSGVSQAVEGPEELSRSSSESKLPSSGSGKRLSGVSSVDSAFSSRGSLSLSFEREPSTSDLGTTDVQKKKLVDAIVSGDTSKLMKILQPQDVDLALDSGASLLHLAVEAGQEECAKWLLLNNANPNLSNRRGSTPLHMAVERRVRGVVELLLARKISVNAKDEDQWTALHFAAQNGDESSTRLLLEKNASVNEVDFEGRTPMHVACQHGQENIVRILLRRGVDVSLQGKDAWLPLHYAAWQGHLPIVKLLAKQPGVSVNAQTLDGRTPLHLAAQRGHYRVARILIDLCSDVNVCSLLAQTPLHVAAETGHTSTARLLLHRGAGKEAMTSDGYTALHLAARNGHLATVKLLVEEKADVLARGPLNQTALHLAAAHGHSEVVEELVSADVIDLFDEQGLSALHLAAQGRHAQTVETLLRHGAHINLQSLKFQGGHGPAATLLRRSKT

Sequence of Ribosomal protein S6 kinase alpha-1 (Homo sapiens) (Q15418 whole entry, the tested form may be a part): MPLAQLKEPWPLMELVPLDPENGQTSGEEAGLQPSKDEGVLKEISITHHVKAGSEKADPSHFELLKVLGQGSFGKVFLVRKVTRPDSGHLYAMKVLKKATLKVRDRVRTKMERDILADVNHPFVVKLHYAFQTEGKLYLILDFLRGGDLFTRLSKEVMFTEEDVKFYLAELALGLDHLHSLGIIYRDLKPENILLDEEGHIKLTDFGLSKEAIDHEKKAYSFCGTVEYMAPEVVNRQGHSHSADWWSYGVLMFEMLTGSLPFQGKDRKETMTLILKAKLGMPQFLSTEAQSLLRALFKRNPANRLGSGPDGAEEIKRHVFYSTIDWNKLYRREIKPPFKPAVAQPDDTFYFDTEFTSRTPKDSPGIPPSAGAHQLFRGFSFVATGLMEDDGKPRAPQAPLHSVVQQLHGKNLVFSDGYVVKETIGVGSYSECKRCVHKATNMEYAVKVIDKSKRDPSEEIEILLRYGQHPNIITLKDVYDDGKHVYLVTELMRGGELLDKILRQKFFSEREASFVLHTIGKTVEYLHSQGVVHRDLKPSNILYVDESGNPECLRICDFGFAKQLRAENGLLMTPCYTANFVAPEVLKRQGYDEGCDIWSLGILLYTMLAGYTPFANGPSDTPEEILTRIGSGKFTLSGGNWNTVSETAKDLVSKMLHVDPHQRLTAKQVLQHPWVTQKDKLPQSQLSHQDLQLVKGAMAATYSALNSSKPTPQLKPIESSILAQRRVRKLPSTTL
Sequence of Cyclin-dependent kinase 7 (Homo sapiens) (P50613 whole entry): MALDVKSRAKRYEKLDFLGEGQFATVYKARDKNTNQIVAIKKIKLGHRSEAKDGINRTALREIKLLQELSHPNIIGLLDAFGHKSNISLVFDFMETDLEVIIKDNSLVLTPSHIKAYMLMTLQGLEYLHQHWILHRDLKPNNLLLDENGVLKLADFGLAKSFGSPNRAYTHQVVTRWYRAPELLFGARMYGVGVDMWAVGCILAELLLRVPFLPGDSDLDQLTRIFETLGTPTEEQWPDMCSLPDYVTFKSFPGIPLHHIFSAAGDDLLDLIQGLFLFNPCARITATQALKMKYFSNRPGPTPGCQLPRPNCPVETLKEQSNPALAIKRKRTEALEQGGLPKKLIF
Sequence of Inhibitor of nuclear factor kappa-B kinase subunit epsilon (Homo sapiens) (Q14164 whole entry, the tested form may be a part): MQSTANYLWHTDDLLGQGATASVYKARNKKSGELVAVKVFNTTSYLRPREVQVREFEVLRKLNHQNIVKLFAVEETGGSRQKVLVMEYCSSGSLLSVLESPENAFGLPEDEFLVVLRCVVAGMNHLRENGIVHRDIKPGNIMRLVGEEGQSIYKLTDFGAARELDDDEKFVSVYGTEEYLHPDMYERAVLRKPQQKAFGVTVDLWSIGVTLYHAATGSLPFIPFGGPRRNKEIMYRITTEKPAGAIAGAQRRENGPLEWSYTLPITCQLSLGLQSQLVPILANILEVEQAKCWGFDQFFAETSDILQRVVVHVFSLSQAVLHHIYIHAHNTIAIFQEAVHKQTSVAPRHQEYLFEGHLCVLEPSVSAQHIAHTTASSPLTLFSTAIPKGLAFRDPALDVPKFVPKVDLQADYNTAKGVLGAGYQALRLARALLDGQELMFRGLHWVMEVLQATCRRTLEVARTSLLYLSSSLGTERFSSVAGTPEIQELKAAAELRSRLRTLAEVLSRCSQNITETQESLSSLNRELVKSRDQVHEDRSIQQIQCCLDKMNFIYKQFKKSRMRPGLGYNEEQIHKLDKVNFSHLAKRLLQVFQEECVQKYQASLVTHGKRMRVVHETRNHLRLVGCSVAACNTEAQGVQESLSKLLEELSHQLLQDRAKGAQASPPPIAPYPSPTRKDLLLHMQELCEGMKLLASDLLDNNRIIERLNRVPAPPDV
Sequence of Dual specificity protein kinase CLK2 (Homo sapiens) (P49760 whole entry, looked up): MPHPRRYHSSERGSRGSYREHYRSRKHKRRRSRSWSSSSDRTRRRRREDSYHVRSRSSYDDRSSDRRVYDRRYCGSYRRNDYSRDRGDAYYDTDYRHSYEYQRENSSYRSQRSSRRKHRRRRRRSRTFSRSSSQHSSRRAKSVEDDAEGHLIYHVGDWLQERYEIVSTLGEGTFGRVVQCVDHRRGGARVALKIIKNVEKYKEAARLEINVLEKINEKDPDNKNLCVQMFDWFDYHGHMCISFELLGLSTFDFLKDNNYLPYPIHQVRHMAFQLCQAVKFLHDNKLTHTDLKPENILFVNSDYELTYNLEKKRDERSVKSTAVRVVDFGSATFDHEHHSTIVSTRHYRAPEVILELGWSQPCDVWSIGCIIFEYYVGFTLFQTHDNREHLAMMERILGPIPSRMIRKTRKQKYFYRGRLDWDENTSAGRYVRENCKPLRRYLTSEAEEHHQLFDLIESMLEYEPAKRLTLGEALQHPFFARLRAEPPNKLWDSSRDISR
Sequence of Cyclin-G-associated kinase (O14976 whole entry): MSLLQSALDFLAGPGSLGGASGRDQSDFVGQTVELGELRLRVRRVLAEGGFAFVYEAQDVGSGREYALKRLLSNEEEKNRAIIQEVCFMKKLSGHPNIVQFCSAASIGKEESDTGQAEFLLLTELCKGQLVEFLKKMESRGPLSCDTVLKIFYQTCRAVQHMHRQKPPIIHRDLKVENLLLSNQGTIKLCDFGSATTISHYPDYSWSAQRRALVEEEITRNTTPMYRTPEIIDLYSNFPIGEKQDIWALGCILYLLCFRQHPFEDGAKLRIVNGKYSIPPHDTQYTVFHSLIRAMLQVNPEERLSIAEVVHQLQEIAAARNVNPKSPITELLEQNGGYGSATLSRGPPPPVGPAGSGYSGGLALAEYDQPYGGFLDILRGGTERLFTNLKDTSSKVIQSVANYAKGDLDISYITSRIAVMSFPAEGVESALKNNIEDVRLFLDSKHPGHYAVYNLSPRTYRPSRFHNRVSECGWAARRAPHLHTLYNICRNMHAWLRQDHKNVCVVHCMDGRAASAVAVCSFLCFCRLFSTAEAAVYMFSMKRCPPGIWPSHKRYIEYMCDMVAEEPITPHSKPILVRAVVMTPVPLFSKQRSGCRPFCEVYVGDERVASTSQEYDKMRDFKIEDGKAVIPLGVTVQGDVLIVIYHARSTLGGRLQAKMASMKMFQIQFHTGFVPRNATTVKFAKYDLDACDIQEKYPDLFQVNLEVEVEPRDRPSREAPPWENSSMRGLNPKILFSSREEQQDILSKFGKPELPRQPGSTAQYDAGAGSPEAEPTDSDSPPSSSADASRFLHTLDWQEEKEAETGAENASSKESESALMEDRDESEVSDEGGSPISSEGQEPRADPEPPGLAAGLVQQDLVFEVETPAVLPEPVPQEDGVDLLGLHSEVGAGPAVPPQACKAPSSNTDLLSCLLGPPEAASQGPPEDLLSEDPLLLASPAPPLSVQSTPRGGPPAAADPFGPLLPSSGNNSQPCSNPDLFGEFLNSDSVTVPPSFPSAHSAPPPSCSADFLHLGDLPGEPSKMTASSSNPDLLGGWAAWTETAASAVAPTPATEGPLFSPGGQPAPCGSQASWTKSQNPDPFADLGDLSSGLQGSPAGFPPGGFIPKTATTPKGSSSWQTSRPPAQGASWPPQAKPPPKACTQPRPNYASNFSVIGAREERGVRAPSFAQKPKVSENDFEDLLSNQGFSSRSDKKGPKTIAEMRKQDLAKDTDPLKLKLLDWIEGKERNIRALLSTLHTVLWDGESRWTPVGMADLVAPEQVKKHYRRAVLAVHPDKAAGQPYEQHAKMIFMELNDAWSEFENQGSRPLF
Sequence of Serine/threonine-protein kinase pim-1 (Homo sapiens) (P11309 whole entry, looked up): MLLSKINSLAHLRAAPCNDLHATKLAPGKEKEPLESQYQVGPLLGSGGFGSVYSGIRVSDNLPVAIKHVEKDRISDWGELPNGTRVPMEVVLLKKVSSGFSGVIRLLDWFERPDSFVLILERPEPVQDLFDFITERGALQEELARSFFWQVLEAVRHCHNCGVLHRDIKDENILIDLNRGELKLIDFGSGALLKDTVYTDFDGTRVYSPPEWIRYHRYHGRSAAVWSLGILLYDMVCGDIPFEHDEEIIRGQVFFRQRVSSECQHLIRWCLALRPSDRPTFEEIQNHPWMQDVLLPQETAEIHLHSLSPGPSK

**Q.** With `COc1cc(N2CCC(O)CC2)ccc1Nc1cc(Nc2ccccc2S(=O)(=O)C(C)C)c2cc[nH]c2n1` as the molecule, how does the Activity (U2OS [1]) read?
**A.** Dose-Dependent Effect

**Q.** What about the Activity (TERT-RPE1 [2]) of the same molecule?
**A.** 3.3

**Q.** What about the Activity (HeLa [3]) of the same molecule?
**A.** Active

**Q.** What about the Activity (U2OS [4]) of the same molecule?
**A.** Active

**Q.** What about the Activity (HeLa [5]) of the same molecule?
**A.** Active

**Q.** And the Activity (U2OS [6])?
**A.** inactive

**Q.** And the Activity (HeLa [7])?
**A.** Active

**Q.** What about the Activity (U2OS [8]) of the same molecule?
**A.** ~100%

**Q.** And the Activity (U2OS [9])?
**A.** 1%

**Q.** What about the Activity [10] of the same molecule?
**A.** 29%

**Q.** And the Kd [11]?
**A.** 750 nM

**Q.** And the Activity (U2OS [12])?
**A.** inactive

**Q.** And the Kd [13]?
**A.** 1100 nM

**Q.** And the Kd (Focal adhesion kinase 1)?
**A.** 440 nM

**Q.** And the Activity (A549)?
**A.** Active

**Q.** And the Activity (TERT-RPE1 [14])?
**A.** Toxic

**Q.** And the Activity [15]?
**A.** 0.1%

**Q.** And the Activity (HCT-116 [16])?
**A.** Active

**Q.** What about the Activity (HCT-116 [17]) of the same molecule?
**A.** Active

**Q.** What about the Activity (U2OS [18]) of the same molecule?
**A.** inactive

**Q.** And the Activity (U2OS [19])?
**A.** Active

**Q.** `O=C1c2ccccc2-c2n[nH]c3cccc1c23` was tested. Which Activity [20] did it give?
**A.** 30%

**Q.** And the Activity [21]?
**A.** 14%

**Q.** What about the Activity [22] of the same molecule?
**A.** 26%

**Q.** What about the Activity [23] of the same molecule?
**A.** 3.4%

**Q.** And the Activity [24]?
**A.** 12%

**Q.** What about the Activity [25] of the same molecule?
**A.** 3.8%

**Q.** And the Activity [26]?
**A.** 24%

**Q.** And the Activity [27]?
**A.** 10%

**Q.** What about the Activity [28] of the same molecule?
**A.** 2.2%
